Among the data in ChEMBL document CHEMBL1158806, “Cytotoxic activity of some natural and synthetic guaianolides” (J Nat Prod, 2005) are IC50 values, retold here.

Common to all, as to format: functional, cell-based
Assay [1] can be described thus: Cytotoxicity against human KBVIN cells after 3 days by SRB assay. The settings on record: 72 h. The method, boiled down: (§1)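 Cells kept in RPMI-1640 with 25 mM HEPES, 0.25% sodium bicarbonate, 10% FBS and 100 µg/mL kanamycin. Freshly trypsinized cells seeded at 1500-7500 per well, with compound added from DMSO-diluted stock. After 3 days, attached cells fixed with cold 50% TCA and stained with 0.4% SRB. Bound dye solubilized and absorbance read at 562 nm. IC50 is 50% growth reduction, mean of three determinations.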
In general terms: The SRB assay estimates cell density from bound dye.

Another assay has as its system A549. The assay is described as follows: Cytotoxicity against human A549 cells after 3 days by SRB assay. The note with it: A549, 72 h. An outline of the steps: as §1
For the next assay, the system named is 1A9. The experiment in a line: Cytotoxicity against human 1A9 cells after 3 days by SRB assay. The settings on record: 1A9, 72 h. The method, boiled down:
as §1

In another assay the test system is KB. The assay is described as follows: Cytotoxicity against human KB cells after 3 days by SRB assay. The settings on record: 72 h. The method, boiled down: as §1
A further assay has as its system SK-MEL-2. The assay is described as follows: Cytotoxicity against human SK-MEL-2 cells after 3 days by SRB assay. The settings on record: SK-MEL-2, 72 h. The method, boiled down:
as §1

The test system of another assay is HCT-8. The experiment in a line: Cytotoxicity against human HCT8 cells after 3 days by SRB assay. The settings on record: HCT-8, 72 h. An outline of the steps: as §1
For another assay, the system named is MCF7. The assay is described as follows: Cytotoxicity against human MCF7 cells after 3 days by SRB assay. The note with it: MCF7, 72 h. An outline of the steps: as §1

On to `C=C1C(=O)O[C@H]2[C@H]1[C@@H](OC(=O)[C@@]1(C)CO1)CC(=C)[C@@H]1C[C@H](OC(=O)[C@H](O)[C@@H](NC(=O)c3ccccc3)c3ccccc3)[C@@]3(CO3)[C@H]21`, for which the IC50 in assay [1] turned out to be 7500 nM; in the assay on A549 it was 0.8 µM; in the assay with 1A9 it was 200 nM; in the assay on KB, 300 nM; with SK-MEL-2, 1 µM; in the assay on HCT-8, 500 nM.
Turning to `C=C1C(=O)O[C@H]2[C@H]1[C@@H](OC(=O)[C@](C)(O)CBr)CC(=C)[C@@H]1C[C@H](O)[C@](O)(CBr)[C@H]21`, the IC50 worked out at 1300 nM in assay [1], 4.2 µM with A549, 400 nM in the assay with 1A9 and 1100 nM in the assay on KB.
Taken in the same sequence, the figures for `C=C1C(=O)O[C@H]2[C@H]1[C@@H](OC(=O)[C@](C)(O)CI)CC(=C)[C@@H]1C[C@H](O)[C@]3(CO3)[C@H]21` were 1800 nM, 7.3 µM, 800 nM and 2000 nM.
As to `C=C1C(=O)O[C@H]2[C@H]1[C@@H](OC(=O)[C@@]1(C)CO1)CC(=C)[C@@H]1C[C@H](OC(=O)[C@@H]3OC(c4ccccc4)=N[C@H]3c3ccccc3)[C@@]3(CO3)[C@H]21`, the IC50 in assay [1] was determined as 2600 nM; with A549, 3.4 µM; with 1A9 it was 800 nM; in the assay with KB, 2600 nM; in the assay on SK-MEL-2, 1.5 µM; with HCT-8, 500 nM.
Take `C=C1C(=O)O[C@H]2[C@H]1[C@@H](OC(=O)[C@](C)(O)CBr)CC(=C)[C@@H]1C[C@H](O)[C@]3(CO3)[C@H]21`: the IC50 in assay [1] is 6300 nM; in the assay on A549 it was 4.3 µM; with 1A9, 1100 nM; in the assay with KB, 1100 nM; in the assay on SK-MEL-2, 3.6 µM; with HCT-8 it was 1300 nM.
As for `C=C1C(=O)O[C@H]2[C@H]1[C@@H](OC(=O)[C@](C)(O)CI)CC(=C)[C@@H]1C[C@H](O)[C@](O)(CI)[C@H]21`, the IC50 is 5500 nM in assay [1]; 3.6 µM with A549; 1300 nM in the assay on 1A9; 1000 nM in the assay on KB; 2.6 µM in the assay on SK-MEL-2; 1300 nM in the assay on HCT-8.
For the molecule `C=C1C(=O)O[C@H]2[C@H]1[C@@H](OC(=O)[C@@]1(C)CO1)CC(=C)[C@@H]1C[C@H](O)[C@](O)(CI)[C@H]21`, the IC50 was found to be 18600 nM in assay [1]; 13.7 µM in the assay on A549; 5600 nM in the assay with 1A9; 4100 nM with KB; 9.4 µM with SK-MEL-2; 4500 nM in the assay on HCT-8.
For the molecule `C=C(C)C(=O)O[C@H]1CC(=C)[C@@H]2C[C@H](O)C(=C)[C@@H]2[C@H]2OC(=O)C(=C)[C@@H]21` [AGUERIN B], the values for the IC50 with MCF7 and in the assay on A549 were 3.3 µM and 26.4 µM, respectively.
Taken in the same sequence, the figures for `C=C1C(=O)O[C@H]2[C@H]1[C@@H](OC(=O)[C@](C)(O)CO)CC(=C)[C@@H]1C[C@H](O)[C@]3(CO3)[C@H]21` [BABYLIN A] were greater than 26.3 µM and greater than 26.3 µM.
Taken in the same sequence, the figures for `C=C1C(=O)O[C@H]2[C@H]1[C@@H](OC(=O)[C@@]1(C)CO1)CC(=C)[C@@H]1C[C@H](O)[C@](O)(CO)[C@H]21` [BABYLIN B] were greater than 26.3 µM and greater than 26.3 µM.
On the same counts, the results for `C=C1C(=O)O[C@H]2[C@H]1[C@@H](OC(=O)[C@@](C)(O)CO)CC(=C)[C@@H]1C[C@H](O)[C@@](O)(CCl)[C@H]21` [CEBELLIN J] are greater than 24 µM and greater than 24 µM.
Regarding `C=C1C(=O)O[C@H]2[C@H]1[C@@H](OC(=O)[C@](C)(O)CCl)CC(=C)[C@@H]1C[C@H](O)[C@](O)(CCl)[C@H]21` [CENTAUREPENSIN], the IC50 was 2800 nM in assay [1], 10.3 µM with A549, 700 nM with 1A9 and 4100 nM in the assay on KB.
Regarding `C=C1C(=O)O[C@H]2[C@H]1[C@@H](OC(=O)[C@](C)(O)CCl)CC(=C)[C@@H]1C[C@H](O)[C@]3(CO3)[C@H]21` [CHLOROHYSSOPIFOLIN C], the IC50 in the assay on MCF7 turned out to be 1.5 µM; in assay [1], 1500 nM; with A549 it was 9.3 µM; in the assay with 1A9 it was 800 nM; with KB it was 2000 nM; in the assay with HCT-8, 1600 nM.
`C=C(CO)C(=O)O[C@H]1CC(=C)[C@@H]2C[C@H](O)C(=C)[C@@H]2[C@H]2OC(=O)C(=C)[C@@H]21` [CYNAROPICRIN]: the IC50 in the assay with MCF7 is 3.2 µM; in the assay on A549 it was 16.5 µM; in the assay with KB, 15900 nM; with SK-MEL-2 it was 5.8 µM.
On to `C=C(CO)C(=O)O[C@H]1CC(=C)[C@@H]2C[C@H](O)[C@]3(CO3)[C@@H]2[C@H]2OC(=O)C(=C)[C@@H]21` [JANERIN], for which the IC50 in assay [1] worked out at 25900 nM; in the assay on A549 it was 19.9 µM; with 1A9, 5000 nM; in the assay on KB it was 3000 nM; in the assay on SK-MEL-2, 8 µM; with HCT-8, 5500 nM.
As for `CO[C@@]12[C@H](COC(N)=O)C3=C(C(=O)C(C)=C(N)C3=O)N1C[C@@H]1N[C@@H]12` [MITOMYCIN], the IC50 came to 1.5 µM in the assay on MCF7, 0.3 µM in the assay on A549, 600 nM in the assay with KB and 600 nM with HCT-8.
As for `CC(=O)O[C@H]1C(=O)[C@@]2(C)[C@H]([C@H](OC(=O)c3ccccc3)[C@]3(O)C[C@H](OC(=O)[C@H](O)[C@@H](NC(=O)c4ccccc4)c4ccccc4)C(C)=C1C3(C)C)[C@]1(OC(C)=O)CO[C@@H]1C[C@@H]2O` [PACLITAXEL], the IC50 was determined as 2 nM with 1A9, 1 nM in the assay on KB and 13 nM in the assay on HCT-8.
In the case of `C=C1C(=O)O[C@H]2[C@H]1[C@@H](OC(=O)[C@]1(C)CO1)CC(=C)[C@@H]1C[C@H](O)[C@]3(CO3)[C@H]21` [REPIN], the IC50 in the assay on MCF7 was found to be 1.1 µM; in assay [1], 800 nM; with A549 it was 2.5 µM; with 1A9 it was 300 nM; in the assay with KB it was 1400 nM; in the assay with SK-MEL-2, 2.5 µM. In addition, the half-inhibitory concentration (IC50) in the assay on HCT-8 came out at 800 nM.

Usually IC50 stands for the concentration needed to halve the response being measured. The low end stands for greater potency, the high end for weaker potency.
